Calls of active or inactive are those of the source. The calls are words filed in the database; no cut-off is given here.
Key:
[1] = biological target: T1, Melanin-concentrating hormone receptor 1 (Rattus norvegicus, UniProt P97639); test: Displacement of [3H]T-226296 from rat recombinant MCH1 receptor
[2] = biological target: T1, Melanin-concentrating hormone receptor 1; test: Antagonist activity at rat MCH1 receptor expressed in HEK293 cells by FLIPR calcium mobility assay; type: functional, cell-based
D(2) dopamine receptor = D(2) dopamine receptor (Homo sapiens, UniProt P14416); test: Displacement of [3H]spiperone from human recombinant dopamine D2 receptor
Sequence of D(2) dopamine receptor (P14416 whole entry): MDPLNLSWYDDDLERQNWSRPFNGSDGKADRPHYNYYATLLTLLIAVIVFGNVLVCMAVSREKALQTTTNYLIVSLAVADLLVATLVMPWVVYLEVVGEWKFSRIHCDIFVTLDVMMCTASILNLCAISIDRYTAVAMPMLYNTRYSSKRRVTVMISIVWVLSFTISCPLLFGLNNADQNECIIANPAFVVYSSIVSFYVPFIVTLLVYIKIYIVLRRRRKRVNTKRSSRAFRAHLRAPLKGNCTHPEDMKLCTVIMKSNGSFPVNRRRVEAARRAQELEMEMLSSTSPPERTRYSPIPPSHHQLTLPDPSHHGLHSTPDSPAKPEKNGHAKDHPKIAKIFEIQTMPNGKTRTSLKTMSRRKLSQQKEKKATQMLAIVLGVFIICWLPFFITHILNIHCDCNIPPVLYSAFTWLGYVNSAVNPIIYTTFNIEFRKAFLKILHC

[3] = biological target: T2, Alpha-1A adrenergic receptor (Homo sapiens, UniProt P35348); test: Displacement of [125I]HEAT from human recombinant adrenergic alpha-1A receptor
T2 sequence (P35348 whole entry): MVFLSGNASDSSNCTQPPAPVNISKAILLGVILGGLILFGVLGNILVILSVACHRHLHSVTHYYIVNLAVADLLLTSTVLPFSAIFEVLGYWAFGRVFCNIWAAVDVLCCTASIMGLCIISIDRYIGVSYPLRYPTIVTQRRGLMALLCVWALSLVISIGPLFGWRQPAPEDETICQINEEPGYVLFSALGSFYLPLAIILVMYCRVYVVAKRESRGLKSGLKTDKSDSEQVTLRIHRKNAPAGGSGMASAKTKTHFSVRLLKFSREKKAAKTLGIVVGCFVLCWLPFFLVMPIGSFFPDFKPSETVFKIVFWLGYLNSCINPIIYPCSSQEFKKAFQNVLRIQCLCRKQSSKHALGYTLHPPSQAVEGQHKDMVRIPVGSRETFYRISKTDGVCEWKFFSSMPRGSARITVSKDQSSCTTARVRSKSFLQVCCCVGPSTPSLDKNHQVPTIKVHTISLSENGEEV

[4] = Blood clearance in rat at 2 mg/kg, po and 1 mg/kg iv; type: ADME, organism-based; details: whole blood
[5] = Plasma clearance in rat at 2 mg/kg, po and 1 mg/kg iv; type: ADME, organism-based
[6] = Half life in rat at 2 mg/kg, po and 1 mg/kg iv; type: ADME, organism-based; details: in vivo
[7] = Drug level in brain at 10 mg/kg, po after 4 hrs; type: ADME, organism-based; set-up: dose 10 mg/kg, route oral; details: rat, read-out: Drug uptake
Procedure, shortened: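 Separate rat experiment: single 10 mg/kg oral dose, brain and plasma exposures measured 4 h after dosing (n = 2); brain level expressed in ng/g, also as brain/plasma ratio.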

[8] = Volume of distribution at steady state in rat; type: ADME, organism-based; details: in vivo, read-out: Vss
[9] = Ratio of drug level in brain to plasma in rat at 10 mg/kg, po; type: ADME, organism-based; set-up: dose 10 mg/kg, route oral
Procedure, shortened: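 Rats received a single oral dose in a study separate from the main PK study. Brain and plasma concentrations were measured 4 h after dosing (n = 2), and the ratio was taken as brain level over plasma level. The limit of quantitation was 2 ng/mL for plasma and 2 ng/g for brain.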

Rattus norvegicus [10] = test: Inhibition of MCH-stimulated water intake in rat at 10 mg/kg, po; type: functional, organism-based; set-up: dose 10 mg/kg
Rattus norvegicus [11] = test: Inhibition of MCH-stimulated water intake in rat at 1 mg/kg, po; type: functional, organism-based; set-up: dose 1 mg/kg
Rattus norvegicus [12] = test: Inhibition of MCH-stimulated water intake in rat at 2.5 mg/kg, po; type: functional, organism-based; set-up: dose 2.5 mg/kg
[13] = Bioavailability in rat at 2 mg/kg, po and 1 mg/kg iv; type: ADME, organism-based; details: in vivo
Rattus norvegicus [14] = test: Anxiolytic activity in rat assessed as social interaction time at 0.3 mg/kg, po after 1 hr relative to control

T1 sequence (P97639 whole entry): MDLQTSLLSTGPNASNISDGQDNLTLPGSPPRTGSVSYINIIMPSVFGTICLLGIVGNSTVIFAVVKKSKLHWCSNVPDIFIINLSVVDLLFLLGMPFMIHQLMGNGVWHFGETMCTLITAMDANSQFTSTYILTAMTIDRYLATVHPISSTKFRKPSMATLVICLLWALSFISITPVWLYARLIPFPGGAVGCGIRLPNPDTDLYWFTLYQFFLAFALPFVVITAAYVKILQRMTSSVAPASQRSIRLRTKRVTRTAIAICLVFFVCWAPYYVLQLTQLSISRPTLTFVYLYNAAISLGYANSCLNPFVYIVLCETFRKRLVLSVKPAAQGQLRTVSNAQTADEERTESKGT

SMILES	Ki [1] [nM]	IC50 [2] [nM]	Ki (D(2) dopamine receptor) [nM]	further results
CC(C)C(=O)Nc1cccc(C2CCN(Cc3cccc(Oc4ccc(C(C)(C)C)cc4)c3)CC2)c1	540			
Cc1ccc(C2CCN(Cc3ccc(Oc4ccc(F)c(F)c4)cc3)CC2)cc1NC(=O)C(C)C	27	360	400	Ki [3]: 1010 nM
Cc1ccc(NC(=O)C(C)C)cc1C1CCN(Cc2ccc(Oc3ccc(F)c(F)c3)cc2)CC1		230	7400	clearance [4]: 55 mL/min/kg; Ki [3]: 180 nM; clearance [5]: 70 mL/min/kg; half-life [6]: 5.2 h; concentration at 4 h [7]: 184 ng/g; Vd [8]: 29 L/kg; Kp [9]: 2.3; Activity (Rattus norvegicus [10]): Active; Activity (Rattus norvegicus [11]): Active; Activity (Rattus norvegicus [12]): Active; bioavailability [13]: 59%; Time (Rattus norvegicus [14]): 81 s
CC(C)C(=O)Nc1cccc(C2CCN(Cc3ccc(Oc4ccccc4)cc3)CC2)c1	10	320	120	
CC(C)C(=O)Nc1cccc(C2CCN(Cc3cccc(Oc4cc(Cl)cc(Cl)c4)c3)CC2)c1	140	1400		
COc1ccc(Oc2cccc(CN3CCC(c4cccc(NC(=O)C(C)C)c4)CC3)c2)cc1			1000	
CC(C)C(=O)Nc1cccc(C2CCN(Cc3cccc(Oc4cccc(C(F)(F)F)c4)c3)CC2)c1		5400		
CC(C)C(=O)Nc1cccc(C2CCN(Cc3cccc(Oc4ccc(Cl)c(Cl)c4)c3)CC2)c1	18	2600		
COc1ccc(Oc2ccc(CN3CCC(c4cccc(NC(=O)C(C)C)c4)CC3)cc2)cc1		720	1400	
CC(C)C(=O)Nc1cccc(C2CCN(Cc3cccc(Oc4ccc(Cl)cc4)c3)CC2)c1	23	2000		
CC(C)C(=O)Nc1cccc(C2CCN(Cc3ccc(Oc4ccc(Cl)cc4)cc3)CC2)c1	5.3	350	110	
O=C(CCCN1CCC(O)(c2ccc(Cl)cc2)CC1)c1ccc(Cl)cc1 [CHLOROHALOPERIDOL]	350		190	Ki [3]: 150 nM
CC(C)C(=O)Nc1cccc(C2CCN(Cc3ccc(Oc4ccc(F)c(F)c4)cc3)CC2)c1			470	Ki [3]: 200 nM
CC(C)C(=O)Nc1cccc(C2CCN(Cc3ccc(Oc4ccc(Cl)c(Cl)c4)cc3)CC2)c1	8.2	710	2900	Ki [3]: 34000 nM

More lines, main results first:

Ki [1] [nM]	IC50 [2] [nM]	Ki (D(2) dopamine receptor) [nM]	SMILES	further results
490	> 10000		CC(=O)Nc1cccc(C2CCN(CCCC(=O)c3ccc(Oc4ccccc4)cc3)CC2)c1	
5	72	610	CC(C)C(=O)Nc1cccc(C2CCN(CCCC(=O)c3ccc(Cl)cc3)CC2)c1	
70	570	1400	CC(=O)Nc1cccc(C2CCN(CCCC(=O)c3ccc(Cl)cc3)CC2)c1	
		2800	COCC1=C(C(=O)OC)[C@H](c2ccc(F)c(F)c2)N(C(=O)NCCCN2CCC(c3cccc(NC(C)=O)c3)CC2)C(=O)N1 [SNAP-7941]	Ki [3]: 40 nM
		780	O=C(Cc1ccccc1)Nc1cccc(C2CCN(CCCC(=O)c3ccc(Cl)cc3)CC2)c1	
200			O=C(CCCN1CCC(c2cccc(NC(=O)C3CCCCC3)c2)CC1)c1ccc(Cl)cc1	
350	2700		CC(=O)Nc1cccc(C2CCN(CCCC(=O)c3ccccc3)CC2)c1	
		1300	Cc1ccc(Oc2cccc(CN3CCC(c4cccc(NC(=O)C(C)C)c4)CC3)c2)cc1	
100	1300		CC(=O)Nc1cccc(C2CCN(CCCC(=O)c3ccc(C)c(C)c3)CC2)c1	
	2400		CC(=O)Nc1cccc(C2CCN(CCCC(=O)c3ccc(C)cc3)CC2)c1	

Source: ChEMBL document CHEMBL1148741, “Synthesis and SAR investigations for novel melanin-concentrating hormone 1 receptor (MCH1) antagonists part 2: A hybrid strategy combining key fragments of HTS hits” (J Med Chem, 2007)
